Experimental data gathered from unrelated publications.
Each line is one published result; the experiments were not run side by side.
Matrix: plasma

CCn1c(=O)c(-c2cc(NC(=O)Nc3ccccc3)c(F)cc2Br)cc2cnc(NC)cc21 — Cmax (human; oral; 100 mg; single dose, patients): 500 ng/mL
COCCOc1cnc2ccn([C@H](C)c3nnc4c(F)cc(-c5cnn(C)c5)cn34)c(=O)c2c1 — Cmax (human; oral; 50 mg; multiple doses, once daily, patients): 730 ng/mL
COc1cc(C(=O)NC2CCN(C)CC2)c(F)cc1Nc1ncc(C(F)(F)F)c(Oc2cccc3c2C(=O)N(C)C3)n1 — Cmax (human; oral; 25 mg; multiple doses, once daily, steady state, patients): 405 nM
CC(C)(O)c1ccccc1-c1ccc2[nH]c(/C=C/c3ccc(C(F)(F)F)cc3)nc2c1 — Cmax (male human; oral; 5 mg; single dose, fasted, healthy volunteers): 29.6 ng/mL
FC(F)(F)c1ccc(CNc2ccc(Cc3c[nH]c4ncc(Cl)cc34)cn2)cn1 — Cmax (human; oral; 1200 mg; multiple doses, patients): 8730 ng/mL
FC(F)(F)c1ccc(CNc2ccc(Cc3c[nH]c4ncc(Cl)cc34)cn2)cn1 — Cmax (human; oral; 600 mg; single dose, fasted, healthy volunteers): 4220 ng/mL
CCCCC1=NC2(CCCC2)C(=O)N1Cc1ccc(-c2ccccc2S(=O)(=O)Nc2noc(C)c2C)c(COCC)c1 — Cmax (human; oral; 200 mg; single dose, fed, healthy volunteers): 6280 ng/mL
Cn1cc(-c2ccc(S(=O)(=O)[C@@H]3C[C@@H](C(=O)NC4(C#N)CC4)N(C(=O)C4(C(F)(F)F)CC4)C3)c(C(F)(F)F)c2)cn1 — Cmax (human; oral; 100 mg; single dose, fed): 946 ng/mL
CC(C)n1cc(C#N)c2cc(-n3cc(C(=O)O)cn3)ccc21 — Cmax (human; oral; 100 mg; single dose, fasted, healthy volunteers): 3520 ng/mL
N#CN1C[C@H](n2nc(-c3ccc(Oc4ccc(Cl)cn4)cc3)c(C(N)=O)c2N)CCC12CC2 — Cmax (human; oral; 600 mg; fed): 1020 ng/mL
CS(=O)(=O)CCNCc1ccc(-c2ccc3ncnc(Nc4ccc(OCc5cccc(F)c5)c(Cl)c4)c3c2)o1 — Cmax (human; oral; 900 mg; multiple doses, twice daily, steady state, patients): 3570 ng/mL
CO[C@H]1CC[C@H](N2C(=O)CNc3ncc(-c4ccc(C(C)(C)O)nc4)nc32)CC1 — Cmax (human; oral; 45 mg; multiple doses, patients): 417 ng/mL
COc1cc2c(Nc3ccc(Br)cc3F)ncnc2cc1OCC1CCN(C)CC1 — Cmax (human; oral; 85 mg/m²; multiple doses, once daily, patients): 716 ng/mL
CO[C@@H]1[C@H](OC(=O)N2CC(CCN3CCOCC3)C2)CC[C@]2(CO2)[C@H]1[C@@]1(C)O[C@@H]1CC=C(C)C — Cmax (human; subcutaneous; 4.8 mg; single dose, healthy volunteers): 18.7 ng/mL
Br.Cc1ccc(Sc2ccccc2N2CCNCC2)c(C)c1 — Cmax (human; oral; 10 mg; multiple doses, steady state, healthy volunteers): 18 ng/mL
CC(C)(Sc1ccncc1-c1ccc(C#N)c2ccccc12)C(=O)O — Cmax (male human; oral; 40 mg; single dose, fasted, healthy volunteers): 760 ng/mL
CCc1nc2c(C)cc(N3CCN(CC(=O)N4CC(O)C4)CC3)cn2c1N(C)c1nc(-c2ccc(F)cc2)c(C#N)s1 — Cmax (human; oral; 60 mg; single dose, fed, healthy volunteers): 600 ng/mL
Cc1ccc(C(=O)N(CCCN)[C@@H](c2oc3cc(Cl)ccc3c(=O)c2Cc2ccccc2)C(C)C)cc1 — Cmax (human; intravenous; 8 mg/m²; single dose, patients, infusion): 803 ng/mL
CCCCC[C@H](O)CC[C@@H]1[C@H]2Cc3cccc(OCC(=O)O)c3C[C@H]2C[C@H]1O — Cmax (human; inhaled; 36 µg; single dose, healthy volunteers): 0.87 ng/mL
COc1ccc([C@@H]2CN(C(=O)[C@@H](O)CO)C[C@@]2(C)[C@@H](C)O)cc1OC1CN(c2ccc(C)cn2)C1 — Cmax (human; oral; 40 mg; single dose, healthy volunteers): 799 ng/mL
